According to ChEMBL document CHEMBL1914308, “N-fused imidazoles as novel anticancer agents that inhibit catalytic activity of topoisomerase IIα and induce apoptosis in G1/S phase” (J Med Chem, 2011):
Active and inactive are the calls of the source. No cut-off for these calls is given here.

Columns and labels:
[1] = target: T1, DNA topoisomerase 2-alpha (Homo sapiens, UniProt P11388); assay: Inhibition of topoisomerase 2 alpha-mediated DNA relaxation activity in human HEK293 cells assessed as increase in supercoiled DNA at 35 uM […] by agarose gel electrophoresis; type: cell-based
[2] = test system: HEK293; assay: Induction of apoptosis in human HEK293 cells assessed as apoptotic cells at 35 uM after 48 hrs by propidium iodide staining-based FACS analysis (reference value: 4.88 +/- 0.8%); type: functional
[3] = target: T1, DNA topoisomerase 2-alpha; assay: Competitive inhibition of human topoisomerase-2 alpha-ATPase activity by Lineweaver-Burk assay in presence of 200 to 520 uM ATP
Outline: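 Compound at 0, 50, 100, 150 μM, each with ATP at 200–520 μM; 20 min at 37 °C. Released phosphate read by malachite green at OD 620 nm; Lineweaver–Burk analysis, Ki from slope replot.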

[4] = test system: HEK293; assay: Induction of apoptosis in human HEK293 cells assessed as apoptotic cells at 25 uM after 48 hrs by propidium iodide staining-based FACS analysis (reference value: 4.88 +/- 0.8%); type: functional
[5] = test system: HEK293; assay: Induction of cell cycle arrest in human HEK293 cells assessed as accumulation at G1 phase at 25 uM after 48 hrs by propidium iodide staining-based FACS analysis (reference value: 61 +/- 0.9%); type: functional
[6] = test system: HEK293; assay: Antimigratory activity against human HEK293 cells at 25 uM after 24 hrs by wound healing assay; type: functional, cell-based
Outline: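 Wound healing in HEK 293 monolayer: scratch made with sterile micro tip, cells then cultured with or without 25 μM compound; gap closure followed over time to 24 h. Best of three independent experiments shown.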

[7] = test system: HEK293; assay: Anticlonogenic activity against human HEK293 cells assessed as inhibition of colony formation of cells at 25 uM after 48 hrs by crystal violet staining; type: functional, cell-based
[8] = test system: HEK293; assay: Cytotoxicity against human HEK293 cells assessed as cell survival after 48 hrs by MTT assay; type: functional; settings: HEK293, 48 h, read-out: LC50 (the source's name)
Outline: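 HEK 293 cells were cultured in DMEM with 10% FBS and antibiotics at 37 °C in 5% CO₂. At 60–70% confluence they were treated for 48 h with various concentrations, diluted in DMEM from 100 mM DMSO stocks. Survival was read by MTT. LC₅₀ is the concentration killing 50% of cells. Data are mean ± SD of three independent experiments.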

[9] = test system: HEK293; assay: Cytotoxicity against human HEK293 cells assessed as cell survival at 12 uM after 24 hrs by MTT assay; type: functional, cell-based
[10] = test system: HEK293; assay: Induction of apoptosis in human HEK293 cells assessed as increase in Bax/Bcl-XL ratio at 15 to 25 uM after 48 hrs by Western blot analysis; type: functional, cell-based
Outline: (§1)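 Whole-cell extracts from HEK 293 cells after 48 h at graded concentrations, Western blotted for caspase-3, Bax, Bcl-XL and PARP (cleaved 86 kDa fragment); β-actin as loading control.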

[11] = test system: Vero; assay: Cytotoxicity activity against african green monkey Vero assessed as cell survival at 12 uM after 48 hrs by MTT assay; type: cell-based; settings: chlorocebus sabaeus
[12] = test system: HEK293; assay: Induction of apoptosis in human HEK293 cells assessed as increase in Bax protein expression at 15 to 25 uM after 48 hrs by Western blot analysis; type: functional, cell-based; outline: as §1
[13] = target: T1, DNA topoisomerase 2-alpha; assay: Inhibition of human topoisomerase 2 alpha-mediated decatenation of kDNA by agarose gel electrophoresis
Outline: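 kDNA decatenation by hTopoIIα run at 10 to 100 μM compound under the standard decatenation conditions (37 °C, 30 min, agarose gel, densitometry); IC50 taken from the concentration–inhibition plot.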

[14] = test system: HEK293; assay: Cytotoxicity against human HEK293 cells assessed as cell survival at 12 uM after 48 hrs by MTT assay; type: functional; settings: HEK293, 48 h, read-out: Activity
Outline: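 MTT survival of HEK 293 and Vero cells after 48 h with compound at graded concentrations. DMEM, 10% FBS, 37 °C, 5% CO2; dilutions in DMEM from 100 mM DMSO stock, added at 60–70% confluence. Mean ± SD of three independent experiments.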

[15] = test system: HEK293; assay: Induction of cell cycle arrest in human HEK293 cells assessed as accumulation at G1 phase at 35 uM after 48 hrs by propidium iodide staining-based FACS analysis (reference value: 61 +/- 0.9%); type: functional
[16] = target: T1, DNA topoisomerase 2-alpha; assay: Inhibition of etoposide poisoning activity against human recombinant DNA topoisomerase 2alpha assessed as enhancement of in relaxation of supercoiled plasmid pBR322 DNA at 200 uM after 30 mins by agarose gel electrophoresis in presence of etoposide
[17] = test system: HEK293; assay: Induction of apoptosis in human HEK293 cells assessed as increase in apoptotic nuclei at 35 uM after 48 hrs by DAPI staining-based fluorescence microscopic analysis; type: functional
Outline: (§2)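 HEK 293 cells exposed 48 h to 0, 15, 25 or 35 μM, nuclei stained with DAPI and apoptotic nuclei counted by fluorescence imaging; three replicates.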

[18] = test system: HEK293; assay: Anticlonogenic activity against human HEK293 cells after 48 hrs by crystal violet staining; type: functional; settings: HEK293, 48 h, read-out: LC50 (the source's name)
Outline: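 HEK 293 and Vero cells were grown in DMEM with 10% FBS and 1% penicillin/streptomycin at 37 °C in 5% CO₂. At 60–70% confluence they were exposed for 48 h to a range of concentrations, diluted in DMEM from 100 mM DMSO stocks. Colony survival is expressed as %. Values are mean ± SD of three independent experiments; LC₅₀ is the concentration killing half the cells.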

[19] = test system: HEK293; assay: Induction of cell cycle arrest in human HEK293 cells assessed as accumulation at G2/M phase at 15 uM after 48 hrs by propidium iodide staining-based FACS analysis (reference value: 7.5 +/- 1.0%); type: functional
[20] = test system: HEK293; assay: Induction of cell cycle arrest in human HEK293 cells assessed as accumulation at G1 phase at 15 uM after 48 hrs by propidium iodide staining-based FACS analysis (reference value: 61 +/- 0.9%); type: functional
[21] = test system: Vero; assay: Anticlonogenic activity against african green monkey Vero cells assessed as inhibition of colony formation of cells at 20 to 100 uM after 48 hrs by crystal violet staining; type: cell-based; settings: chlorocebus sabaeus
Outline: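 Clonogenic survival in HEK 293 and Vero cells, 48 h exposure at graded concentrations; % survival plotted; mean ± SD of three independent experiments. Cells grown in DMEM with 10% FBS and 1% antibiotic at 37 °C, 5% CO2; compound diluted from 100 mM DMSO stock into DMEM, added at 60–70% confluence.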

[22] = target: T1, DNA topoisomerase 2-alpha; assay: Inhibition of topoisomerase 2 alpha-mediated DNA relaxation activity in human HEK293 cells assessed as increase in supercoiled DNA at 5 to 25 uM […] by agarose gel electrophoresis; type: cell-based
[23] = test system: HEK293; assay: Induction of apoptosis in human HEK293 cells assessed as decrease in Bcl-XL protein expression at 15 to 25 uM after 48 hrs by Western blot analysis; type: functional, cell-based; outline: as §1
[24] = test system: HEK293; assay: Induction of cell cycle arrest in human HEK293 cells assessed as accumulation at S phase at 35 uM after 48 hrs by propidium iodide staining-based FACS analysis (reference value: 16.91 +/- 1.0%); type: functional
[25] = test system: HEK293; assay: Induction of apoptosis in human HEK293 cells assessed as increase in apoptotic nuclei at 25 uM after 48 hrs by DAPI staining-based fluorescence microscopic analysis; type: functional; outline: as §2

T1 sequence (P11388 whole entry): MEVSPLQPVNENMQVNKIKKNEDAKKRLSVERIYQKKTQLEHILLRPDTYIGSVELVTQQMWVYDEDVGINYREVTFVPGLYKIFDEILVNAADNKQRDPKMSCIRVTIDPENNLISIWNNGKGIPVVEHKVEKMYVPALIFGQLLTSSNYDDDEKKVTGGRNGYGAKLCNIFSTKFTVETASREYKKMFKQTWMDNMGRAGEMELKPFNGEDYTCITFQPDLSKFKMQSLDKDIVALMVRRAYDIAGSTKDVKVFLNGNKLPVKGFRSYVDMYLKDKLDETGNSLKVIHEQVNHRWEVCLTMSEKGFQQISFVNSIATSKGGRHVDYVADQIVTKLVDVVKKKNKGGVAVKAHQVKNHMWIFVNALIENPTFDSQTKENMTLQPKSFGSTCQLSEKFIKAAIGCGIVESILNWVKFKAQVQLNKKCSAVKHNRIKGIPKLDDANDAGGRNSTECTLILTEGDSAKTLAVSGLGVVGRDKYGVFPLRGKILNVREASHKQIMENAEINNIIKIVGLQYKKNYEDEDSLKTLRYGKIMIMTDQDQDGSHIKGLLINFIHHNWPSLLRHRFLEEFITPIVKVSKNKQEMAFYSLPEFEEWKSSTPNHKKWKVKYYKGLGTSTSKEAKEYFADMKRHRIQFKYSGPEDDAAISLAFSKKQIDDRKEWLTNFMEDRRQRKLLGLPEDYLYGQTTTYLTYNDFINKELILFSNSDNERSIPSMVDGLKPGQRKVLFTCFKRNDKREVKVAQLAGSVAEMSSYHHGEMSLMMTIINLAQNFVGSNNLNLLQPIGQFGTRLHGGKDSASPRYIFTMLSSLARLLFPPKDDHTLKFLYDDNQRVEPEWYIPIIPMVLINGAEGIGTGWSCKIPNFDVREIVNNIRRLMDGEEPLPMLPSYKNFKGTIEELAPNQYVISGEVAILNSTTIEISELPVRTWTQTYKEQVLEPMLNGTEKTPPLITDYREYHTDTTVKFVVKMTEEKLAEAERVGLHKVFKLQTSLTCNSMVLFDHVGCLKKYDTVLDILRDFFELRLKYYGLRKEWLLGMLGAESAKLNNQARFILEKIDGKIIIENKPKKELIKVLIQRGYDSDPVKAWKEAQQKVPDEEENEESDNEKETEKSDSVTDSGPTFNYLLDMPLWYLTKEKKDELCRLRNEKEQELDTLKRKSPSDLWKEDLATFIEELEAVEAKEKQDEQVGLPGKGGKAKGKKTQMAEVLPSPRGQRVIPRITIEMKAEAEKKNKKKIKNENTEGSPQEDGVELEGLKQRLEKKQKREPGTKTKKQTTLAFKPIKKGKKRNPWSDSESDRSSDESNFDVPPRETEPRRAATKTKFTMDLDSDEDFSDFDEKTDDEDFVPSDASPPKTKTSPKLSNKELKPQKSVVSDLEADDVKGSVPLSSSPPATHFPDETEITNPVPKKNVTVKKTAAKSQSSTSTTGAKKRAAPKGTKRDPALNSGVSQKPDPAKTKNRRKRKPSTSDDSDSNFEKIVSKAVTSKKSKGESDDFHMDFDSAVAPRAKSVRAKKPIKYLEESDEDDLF

With `CC(C)(C)Nc1c(-c2ccc(C(=O)O)cc2)nc2ccccn12` as the molecule, how does the inhibition [1] read?
The inhibition was “Active”.

And the Activity [2]?
Its Activity is 49.29%.

And the Ki [3]?
Its Ki is 75 µM.

What about the Activity [4] of the same molecule?
The Activity was 27.46%.

And the Activity [5]?
The Activity was 36.64%.

And the Activity [6]?
The Activity was “Active”.

What about the Activity [7] of the same molecule?
The Activity was “Active”.

And the CC50 [8]?
The CC50 was 12 µM.

What about the Activity [9] of the same molecule?
The Activity was “Active”.

And the Activity [10]?
The Activity was “Active”.

What about the Activity [11] of the same molecule?
The Activity was “Non-toxic”.

What about the Activity [12] of the same molecule?
The Activity was “Active”.

What about the IC50 [13] of the same molecule?
The IC50 was 52.7 µM.

What about the viability at 12 µM [14] of the same molecule?
The viability at 12 µM was greater than 50%.

What about the Activity [15] of the same molecule?
Its Activity is 21.52%.

And the inhibition [16]?
The inhibition was “inactive”.

What about the Activity [17] of the same molecule?
Its Activity is 80%.

And the CC50 [18]?
Its CC50 is 30 µM.

And the Activity [19]?
Its Activity is 9.92%.

And the Activity [20]?
The Activity was 34.64%.

What about the “inhibition (INH)” value [21] of the same molecule?
The value was “Dose-dependent effect”.

And the inhibition [22]?
The inhibition was “Active”.

And the Activity [23]?
The Activity was “Active”.

And the Activity [24]?
The Activity was 10.07%.

And the Activity [25]?
Its Activity is 40%.
